From ChEMBL document CHEMBL4219033, “Anticancer activity profiling of parthenolide analogs generated via P450-mediated chemoenzymatic synthesis” (2018)

Legend:
Assay type in all cases: functional
[1] = tested on: HCT-116; assay: Cytotoxicity against human HCT116 cells assessed as cell viability ratio at 10 uM after 24 hrs by MTT assay relative to control
[2] = tested on: HeLa; assay: Cytotoxicity against human HeLa cells assessed as cell viability ratio at 10 uM after 24 hrs by MTT assay relative to control
Procedure, shortened: (§1)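 Adherent lines in DMEM plus 10% FBS and penicillin-streptomycin, 37 °C, 5% CO2, lifted with Accutase. Seeded at 500–10,000 cells/well and rested 15 h. Compounds from 10 mM DMSO stocks dosed at 10 µM final, 1% DMSO final, n = 5, for 24 h. Medium then swapped for 1 mg/ml MTT in phenol-red-free medium for 3 h at 37 °C. Formazan dissolved in DMSO, OD read at 550 nm. Viability normalised to 1% DMSO vehicle control.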

[3] = tested on: SJSA-1; assay: Cytotoxicity against human SJSA1 cells assessed as cell viability ratio at 10 uM after 24 hrs by MTT assay relative to control; procedure, shortened: as §1
[4] = tested on: A549; assay: Cytotoxicity against human A549 cells assessed as cell viability ratio at 10 uM after 24 hrs by MTT assay relative to control; procedure, shortened: as §1
[5] = tested on: MDA-MB-231; assay: Cytotoxicity against human MDA-MB-231 cells assessed as cell viability ratio at 10 uM after 24 hrs by MTT assay relative to control; procedure, shortened: as §1
[6] = tested on: Jurkat; assay: Cytotoxicity against human Jurkat cells assessed as cell viability ratio at 10 uM after 24 hrs by MTT assay relative to control
Procedure, shortened: (§2)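 Suspension lines grown in α-MEM plus 10% FBS and penicillin-streptomycin, 37 °C, 5% CO2. Seeded at 30,000 cells/well in phenol-red-free α-MEM and rested 15 h. Exposed to 10 µM, or 2 µM in the lower-dose repeat, at 1% DMSO final for 24 h. 5 mg/ml MTT added directly for 3 h at 37 °C. Plates spun, formazan dissolved in DMSO, OD read at 550 nm. Viability relative to vehicle.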

[7] = tested on: SK-N-MC; assay: Cytotoxicity against human SK-N-MC cells assessed as cell viability ratio at 10 uM after 24 hrs by MTT assay relative to control; procedure, shortened: as §1
[8] = tested on: JeKo-1; assay: Cytotoxicity against human JeKo1 cells assessed as cell viability ratio at 10 uM after 24 hrs by MTT assay relative to control; procedure, shortened: as §2
[9] = tested on: PC-3; assay: Cytotoxicity against human PC3 cells assessed as cell viability ratio at 10 uM after 24 hrs by MTT assay relative to control; procedure, shortened: as §1
[10] = tested on: SK-MEL-2; assay: Cytotoxicity against human SK-MEL-2 cells assessed as cell viability ratio at 10 uM after 24 hrs by MTT assay relative to control; procedure, shortened: as §1
[11] = tested on: SK-MEL-2; assay: Cytotoxicity against human SK-MEL-2 cells assessed as cell viability after 24 hrs by MTT assay; conditions: SK-MEL-2, 24 h, read-out: LC50 (the source's name)
Procedure, shortened: (§3)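 Adherent cells grown in DMEM with 10% FBS and penicillin-streptomycin, dissociated with Accutase, seeded at 500–10,000 cells/well and held 15 h before treatment. Compounds diluted from 10 mM DMSO stocks, final 1% DMSO, for 24 h at 37 °C, 5% CO2. Medium replaced with 1 mg/ml MTT for 3 h, formazan dissolved in DMSO, OD 550 nm. LC50 from dose-response curves normalized to 1% DMSO vehicle.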

[12] = tested on: SK-N-MC; assay: Cytotoxicity against human SK-N-MC cells assessed as cell viability after 24 hrs by MTT assay; conditions: read-out: LC50 (the source's name); procedure, shortened: as §3
[13] = tested on: JeKo-1; assay: Cytotoxicity against human JeKo1 cells assessed as cell viability at 10 uM after 24 hrs by MTT assay relative to control; conditions: JeKo-1, 24 h, read-out: Activity; procedure, shortened: as §2
[14] = tested on: HeLa; assay: Cytotoxicity against human HeLa cells assessed as cell viability after 24 hrs by MTT assay; conditions: read-out: LC50 (the source's name); procedure, shortened: as §3
[15] = tested on: Jurkat; assay: Cytotoxicity against human Jurkat cells assessed as cell viability at 2 uM after 24 hrs by MTT assay relative to control; conditions: read-out: Activity; procedure, shortened: as §2
[16] = tested on: A549; assay: Cytotoxicity against human A549 cells assessed as cell viability at 10 uM after 24 hrs by MTT assay relative to control; conditions: A549, 24 h, read-out: Activity; procedure, shortened: as §1
[17] = tested on: MDA-MB-231; assay: Cytotoxicity against human MDA-MB-231 cells assessed as cell viability after 24 hrs by MTT assay; conditions: MDA-MB-231, 24 h, read-out: LC50 (the source's name); procedure, shortened: as §3
[18] = tested on: PC-3; assay: Cytotoxicity against human PC3 cells assessed as cell viability at 10 uM after 24 hrs by MTT assay relative to control; conditions: PC-3, 24 h, read-out: Activity; procedure, shortened: as §1
[19] = tested on: SJSA-1; assay: Cytotoxicity against human SJSA1 cells assessed as cell viability at 10 uM after 24 hrs by MTT assay relative to control; conditions: SJSA-1, 24 h, read-out: Activity; procedure, shortened: as §1
[20] = tested on: MDA-MB-231; assay: Cytotoxicity against human MDA-MB-231 cells assessed as cell viability at 10 uM after 24 hrs by MTT assay relative to control; conditions: MDA-MB-231, 24 h, read-out: Activity; procedure, shortened: as §1
[21] = tested on: JeKo-1; assay: Cytotoxicity against human JeKo1 cells assessed as cell viability after 24 hrs by MTT assay; conditions: JeKo-1, 24 h, read-out: LC50 (the source's name)
Procedure, shortened: (§4)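 Suspension cells grown in α-MEM with 10% FBS and penicillin-streptomycin, seeded at 30,000 cells/well in phenol red-free medium and held 15 h before treatment. Compounds diluted from 10 mM DMSO stocks, final 1% DMSO, for 24 h. MTT (5 mg/ml stock) added directly for 3 h at 37 °C, then centrifugation, DMSO solubilization, OD 550 nm. LC50 from dose-response curves normalized to vehicle.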

[22] = tested on: A549; assay: Cytotoxicity against human A549 cells assessed as cell viability after 24 hrs by MTT assay; conditions: A549, 24 h, read-out: LC50 (the source's name); procedure, shortened: as §3
[23] = tested on: Jurkat; assay: Cytotoxicity against human Jurkat cells assessed as cell viability at 10 uM after 24 hrs by MTT assay relative to control; conditions: read-out: Activity; procedure, shortened: as §2
[24] = tested on: Jurkat; assay: Cytotoxicity against human Jurkat cells assessed as cell viability after 24 hrs by MTT assay; conditions: read-out: LC50 (the source's name); procedure, shortened: as §4
[25] = tested on: SJSA-1; assay: Cytotoxicity against human SJSA1 cells assessed as cell viability after 24 hrs by MTT assay; conditions: SJSA-1, 24 h, read-out: LC50 (the source's name); procedure, shortened: as §3
[26] = tested on: HeLa; assay: Cytotoxicity against human HeLa cells assessed as cell viability at 10 uM after 24 hrs by MTT assay relative to control; conditions: read-out: Activity; procedure, shortened: as §1
[27] = tested on: SK-MEL-2; assay: Cytotoxicity against human SK-MEL-2 cells assessed as cell viability at 10 uM after 24 hrs by MTT assay relative to control; conditions: SK-MEL-2, 24 h, read-out: Activity; procedure, shortened: as §1
[28] = tested on: SK-N-MC; assay: Cytotoxicity against human SK-N-MC cells assessed as cell viability at 10 uM after 24 hrs by MTT assay relative to control; conditions: read-out: Activity; procedure, shortened: as §1
[29] = tested on: PC-3; assay: Cytotoxicity against human PC3 cells assessed as cell viability after 24 hrs by MTT assay; conditions: PC-3, 24 h, read-out: LC50 (the source's name); procedure, shortened: as §3
[30] = tested on: HCT-116; assay: Cytotoxicity against human HCT116 cells assessed as cell viability at 10 uM after 24 hrs by MTT assay relative to control; conditions: HCT-116, 24 h, read-out: Activity; procedure, shortened: as §1
[31] = tested on: JeKo-1; assay: Cytotoxicity against human JeKo1 cells assessed as cell viability at 2 uM after 24 hrs by MTT assay relative to control; conditions: JeKo-1, 24 h, read-out: Activity; procedure, shortened: as §2
[32] = tested on: HCT-116; assay: Cytotoxicity against human HCT116 cells assessed as cell viability after 24 hrs by MTT assay; conditions: HCT-116, 24 h, read-out: LC50 (the source's name); procedure, shortened: as §3

C=C1C(=O)O[C@@H]2[C@H]3O[C@]3(C)CC/C=C(\C)[C@@H](O)C[C@@H]12
fold change (FC) [1]: 1
fold change (FC) [2]: 0.2
fold change (FC) [3]: 0.9
fold change (FC) [4]: 1
fold change (FC) [5]: 0.9
fold change (FC) [6]: 1
fold change (FC) [7]: 1
fold change (FC) [8]: 1
fold change (FC) [9]: 1
fold change (FC) [10]: 1

C=C1C(=O)O[C@@H]2[C@H]3O[C@]3(C)CC/C=C(/COC(=O)Nc3cc(C(F)(F)F)cc(C(F)(F)F)c3)CC[C@@H]12
CC50 [11]: 4.3 µM
CC50 [12]: 0.6 µM
viability at 10 µM [13]: -1.8%
CC50 [14]: 1.5 µM
viability at 2 µM [15]: 74.9%
viability at 10 µM [16]: 25.1%
CC50 [17]: 6.1 µM
viability at 10 µM [18]: 13.7%
viability at 10 µM [19]: 23.3%
viability at 10 µM [20]: 5.5%
CC50 [21]: 3.4 µM
CC50 [22]: 5.5 µM
viability at 10 µM [23]: 0%
CC50 [24]: 3.3 µM
CC50 [25]: 9.2 µM
viability at 10 µM [26]: 3.8%
viability at 10 µM [27]: 25.7%
viability at 10 µM [28]: 2.1%
CC50 [29]: 5.5 µM
viability at 10 µM [30]: 3.9%
viability at 2 µM [31]: 71.5%
CC50 [32]: 5.9 µM

C=C1C(=O)O[C@@H]2[C@H]3O[C@]3(C)CC/C=C(\CO)CC[C@@H]12
fold change (FC) [1]: 0.9
fold change (FC) [2]: 0.3
fold change (FC) [3]: 0.9
fold change (FC) [4]: 0.9
fold change (FC) [5]: 1
fold change (FC) [6]: 1
fold change (FC) [7]: 1
fold change (FC) [8]: 1
fold change (FC) [9]: 1
fold change (FC) [10]: 1

C=C1C(=O)O[C@@H]2[C@H]3O[C@]3(C)CC/C=C(/COC(=O)c3cc(C(F)(F)F)cc(C(F)(F)F)c3)CC[C@@H]12
CC50 [12]: 0.6 µM
viability at 10 µM [13]: 4.8%
CC50 [14]: 1.5 µM
viability at 2 µM [15]: 70%
viability at 10 µM [16]: 29.6%
CC50 [17]: 6.2 µM
viability at 10 µM [18]: 3.7%
viability at 10 µM [19]: 23.1%
viability at 10 µM [20]: 8%
CC50 [21]: 1.7 µM
CC50 [22]: 4.9 µM
viability at 10 µM [23]: 5.7%
CC50 [24]: 1.9 µM
CC50 [25]: 6.4 µM
viability at 10 µM [26]: 3.9%
viability at 10 µM [27]: 28.6%
viability at 10 µM [28]: 3.2%
CC50 [29]: 4.7 µM
viability at 10 µM [30]: 15.5%
viability at 2 µM [31]: 64.3%
CC50 [32]: 5.7 µM

C=C1C(=O)O[C@@H]2[C@H]3O[C@]3(C)CC/C=C(/C)[C@@H](OC(=O)c3cc(C(F)(F)F)cc(C(F)(F)F)c3)C[C@@H]12
CC50 [11]: 2.6 µM
CC50 [12]: 4.7 µM
viability at 10 µM [13]: 4.1%
viability at 2 µM [15]: 53.1%
viability at 10 µM [16]: 82.5%
CC50 [17]: 3.8 µM
viability at 10 µM [18]: 2.2%
viability at 10 µM [19]: 88.2%
viability at 10 µM [20]: 3.6%
CC50 [21]: 1.2 µM
viability at 10 µM [23]: 5%
CC50 [24]: 1.2 µM
viability at 10 µM [26]: 32%
viability at 10 µM [27]: 14.8%
viability at 10 µM [28]: 3%
CC50 [29]: 3.1 µM
viability at 10 µM [30]: 54.4%
viability at 2 µM [31]: 73.3%

C=C1C(=O)O[C@@H]2C3O[C@]3(C)CC/C=C(\C)CC[C@@H]12 (stereo partly drawn)
CC50 [11]: 24.9 µM
CC50 [12]: 4.7 µM
viability at 10 µM [13]: 47.5%
CC50 [14]: 9 µM
viability at 2 µM [15]: 100%
viability at 10 µM [16]: 85%
CC50 [17]: 18.3 µM
viability at 10 µM [18]: 82.6%
viability at 10 µM [19]: 100%
viability at 10 µM [20]: 67%
CC50 [21]: 10 µM
CC50 [22]: 29.7 µM
viability at 10 µM [23]: 70.3%
CC50 [24]: 16.9 µM
CC50 [25]: 42.4 µM
viability at 10 µM [26]: 35%
viability at 10 µM [27]: 95.8%
viability at 10 µM [28]: 30%
CC50 [29]: 20.5 µM
viability at 10 µM [30]: 104%
viability at 2 µM [31]: 100%
CC50 [32]: 18 µM
